Sampled rows, rich in hits. Any-hit rate of the full collection: about 4.5%.
CHO parental Ca – ATP-evoked calcium signal inhibitors, parental CHO, primary screen, counter-screen for OX1R antagonist project, cell-based, fluorescence, Fluo-8 calcium dye; parental CHO-K1, ATP-induced calcium, Fluo-8 fluorescence; inhibition, % at 5.6 µM; hit rate 0.63% among 330,000; AID 463079, 2010;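 active = inhibition above that plate's mean sample inhibition plus 3 SD, cut at about 26% in these data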;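 also: 0% = ATP-challenged DMSO wells and 100% = DMSO wells without ATP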
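Test system: untransfected parental CHO cell line; also added: ATP stimulus; dosing: 5.6 µM, single dose; signal: calcium-sensitive Fluo-8 fluorescence; measure: percent inhibition of ATP-evoked calcium rise, normalized to controls; benchmarks: low control ATP plus DMSO, high control DMSO only; replication: one well per compound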
TAAR1 antag – human TAAR1 antagonists, primary screen, Fluo-8 calcium fluorescence, CHO RD-HGA16 cells; Trace amine-associated receptor 1 (Homo sapiens), Q96RJ0; antagonist; inhibition, % at 3 µM; hit rate 1.5% among 360,000;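 active = inhibition above a per-plate cutoff, the mean inhibition of test compounds on that plate plus 3 SD, cut at about 49% in these data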;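 also: 0% = DMSO plus EC80 beta-PEA response and 100% = DMSO alone without agonist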
Target sequence (Q96RJ0 whole entry, looked up): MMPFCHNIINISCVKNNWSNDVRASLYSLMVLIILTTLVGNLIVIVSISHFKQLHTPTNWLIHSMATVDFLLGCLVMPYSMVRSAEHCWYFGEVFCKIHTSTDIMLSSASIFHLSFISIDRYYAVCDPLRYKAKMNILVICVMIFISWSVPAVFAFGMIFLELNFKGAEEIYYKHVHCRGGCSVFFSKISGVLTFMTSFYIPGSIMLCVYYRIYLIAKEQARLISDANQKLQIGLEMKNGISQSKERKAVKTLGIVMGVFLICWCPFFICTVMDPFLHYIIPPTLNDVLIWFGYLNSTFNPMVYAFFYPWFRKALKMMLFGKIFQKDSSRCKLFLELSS
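test system = CHO RD-HGA16 cells bearing hTAAR1 | replication = singlicate | controls = DMSO-only wells and EC80 β-PEA-stimulated wells | reagent = EC80 β-phenethylamine stimulus | read-out basis = percent inhibition of PEA-evoked calcium signal, max/basal emission ratio | schedule = seeding 17-24 h prior, 75-min 37 °C, 30-min RT dye loading | signal = kinetic Fluo-8 calcium fluorescence measurement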
TAAR1 ag – human TAAR1 agonists, primary screen, Fluo-8 calcium fluorescence, CHO RD-HGA16 cells; Trace amine-associated receptor 1 (Homo sapiens), Q96RJ0; hit rate 0.99% among 360,000; activation, % at 3 µM; vehicle wells 0%, saturating PEA agonist 100%;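 active = activation above the mean activation of all test compounds in the run plus 3 SD, cut at about 38% in these data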
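System: CHO RD-HGA16 cells carrying human TAAR1 plus Gα16; Incubation: 17-24 h seeding, 75 min 37 °C dye, 30 min RT; Measured by: Fluo-8 fluorescence, 5 s baseline then 140 s kinetic read; Control set: DMSO and PEA EC100; Replication: single well for each compound.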
GPR7 antag – GPR7 receptor antagonists, primary screen, cell-based, fluorescence, single concentration; Neuropeptides B/W receptor type 1 (Homo sapiens), P48145; AID 1861, 2009; GPR7-expressing cells, fluorescence antagonist assay; inhibition, % at 4.4 µM; hit rate 1.1% among 290,000; in the data active = inhibition above about 16%, passing the limit was not always enough;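 also: cells stimulated with the agonist NPW; 0% = agonist with vehicle and 100% = vehicle without agonist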
Target sequence (P48145 whole entry, looked up): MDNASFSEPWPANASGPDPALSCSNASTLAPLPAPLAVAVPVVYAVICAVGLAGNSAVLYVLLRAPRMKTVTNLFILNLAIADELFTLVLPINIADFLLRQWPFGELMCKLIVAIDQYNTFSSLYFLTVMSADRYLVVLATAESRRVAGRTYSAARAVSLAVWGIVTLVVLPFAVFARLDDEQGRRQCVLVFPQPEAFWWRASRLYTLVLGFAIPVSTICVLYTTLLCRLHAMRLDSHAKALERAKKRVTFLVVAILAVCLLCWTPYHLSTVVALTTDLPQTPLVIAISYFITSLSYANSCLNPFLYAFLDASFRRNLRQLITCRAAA
OX1R antag-1 – OX1R (HCRTR1) antagonists, primary screen, fluorescence, CHO/OX1R cells, Fluo-8 calcium, orexin A; Orexin/Hypocretin receptor type 1 (Homo sapiens), O43613; Fluo-8 calcium fluorescence; inhibition, % at 5 µM; hit rate 0.43% among 330,000; AID 434989, 2010;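 active = inhibition above its plate's threshold, mean inhibition of all tested compounds on the plate plus 3 SD, cut at about 37% in these data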;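 also: 0% = orexin A challenge wells and 100% = SB-334867-A antagonist wells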
OX1R antag-2 – antagonists of human orexin 1 receptor (OX1R); OX1R-expressing cells, FRET antagonist read-out; AID 485270, 2010; hit rate 1.8% among 330,000; inhibition, % at 6.6 µM; Orexin/Hypocretin receptor type 1 (Homo sapiens), O43613; in the data active = inhibition mostly above about 38%, no sharp cut-off; inactive = mostly below about 40%;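 also: 0% = agonist challenge alone and 100% = reference antagonist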
Starred values were filed as active, the others as inactive; . = no result given; + = active, no number.

SMILES	CHO parental Ca	TAAR1 antag	TAAR1 ag	GPR7 antag	OX1R antag-1	OX1R antag-2
COc1ccc(NP(=O)(Oc2ccccc2OC)Oc2ccccc2OC)cc1	-11.1	59.3*	16.7	-10.2	3.3	6.8
COc1ccc(C(c2nnnn2-c2ccc(OC)cc2)N2CCC(n3c(=O)[nH]c4ccccc43)CC2)cc1 (configuration not stated)	.	43.9	11.8	.	.	.
O=C(CSC1c2ccccc2-c2ccccc21)N/N=C/c1ccccc1C(=O)O	4.9	1.4	7.4	-12.6	-1.0	53.6*
CC1CCC(C(C)C)C(OC(=O)Cn2c(COc3ccccc3)[n+](C)c3ccccc32)C1 (configuration not stated)	50.1*	-18.3	2.7	58.3*	35.7*	15.6
O=C(Nc1ccc(Cl)c(Cl)c1)c1ccco1	-9.9	0.1	6.7	1.1	-14.7	8.7
O=c1[nH]c2ccccc2n1C1CCN(C(c2cccc3ccccc23)c2nnnn2-c2ccc3c(c2)OCCO3)CC1 (configuration not stated)	.	45.5	17.6	.	.	.
COc1ccc(-n2nnnc2C(CCSC)N2CCC3(CC2)C(=O)NCN3c2ccccc2)cc1 (configuration not stated)	.	50.7*	13.9	.	.	.
O=C(NC(=O)c1c(F)cccc1F)Nc1cc(Cl)c(F)c(Cl)c1F	-6.6	-2.5	3.2	+	-10.6	8.6
O=[N+]([O-])c1ccc(Cl)c([N+](=O)[O-])c1	-0.3	-5.8	1.2	.	11.7	47.7*
COC(=O)C1=C(c2ccc(OCc3ccccc3)cc2)C[C@@H]2CC[C@H]1N2C(=O)NCc1cccc(OC)c1	-1.0	24.4	13.6	.	22.3	7.8
O=C(N/N=C/c1c(O)n(-c2ccccc2)c(=S)[nH]c1=O)c1ccccc1	-8.0	12.6	0.6	0.0	20.9	16.9
CC[C@]12CCN(CC3(O)CC3)C(Cc3ccc(O)cc31)C2(C)C	.	-9.5	1.3	.	.	.
CCCCn1c(=O)c(C(=O)Nc2ccccc2S(N)(=O)=O)c(O)c2ccccc21	-21.0	-13.2	3.6	-7.4	-11.5	35.3*
COc1cc(C2c3cc4c(cc3CC3COC(=O)C32)OCO4)cc(OC)c1OC (configuration not stated)	-9.7	-12.4	-0.2	.	-10.2	5.0
CC1N=C(c2ccccc2)c2cc(Br)ccc2NC1=O (configuration not stated)	-17.6	-5.9	2.7	-18.2	-12.4	4.0
CCOC(=O)c1ccc(NC(=O)c2c(O)[nH]c(=O)[nH]c2=O)cc1	-7.8	7.5	14.0	48.0*	-11.1	-6.5
Cc1ccc(C(=O)N[C@@H](C)CN2C3=NC[C@@H](Cc4ccccc4)N3C[C@H]2Cc2ccc(O)cc2)cc1Br	-11.1	1.5	1.9	16.7	-2.7	6.0
CN1C[C@H](O)[C@H]2C[C@@H]1c1ccccc1O2	.	-39.0	1.9	.	.	.
O=C(NC1CCCCC1)N1Cc2cc(Br)ccc2-n2nncc2C1	.	3.7	0.2	.	.	.
O=C(NCC1=C(c2ccc3ccccc3c2)C[C@@H]2CC[C@H]1N2Cc1ccco1)c1ccc([N+](=O)[O-])cc1	.	8.1	7.0	.	.	.
CC1CCOC(=O)C=CC=CC(=O)OC2CC3OC4C5OC5(C)C(O)CC4(COC(=O)C1O)C2(C)C31CO1 (configuration not stated)	.	6.2	1.1	.	.	.
COc1ccc(CNCCc2ccc(Cl)cc2Cl)cc1	-6.6	-1.8	5.2	-10.2	-4.5	3.9
CCCCn1c(=O)c(C(=O)Nc2ncccc2C)c(O)c2ccccc21	-11.3	6.8	55.4*	-15.5	-18.6	-1.4
O=c1[nH]c2ccccc2n1C1CCN(C(c2cc3ccccc3o2)c2nnnn2-c2ccc3c(c2)OCCO3)CC1 (configuration not stated)	.	65.9*	16.4	.	.	.
CC1CC2(C)C(=CC1=O)CCC1C3CCC(C)(O)C3(C)CC3OC312 (configuration not stated)	.	-1.3	2.1	.	.	.
SMILES	CHO parental Ca	TAAR1 antag	TAAR1 ag	GPR7 antag	OX1R antag-1	OX1R antag-2
CCCCn1c(O)c(C(CC)=NCc2ccc(F)cc2)c(=O)[nH]c1=O	-15.4	20.9	15.4	-15.8	-16.3	3.5
C=CCNC(=S)Nc1ccc(OC(=O)Nc2ccc(Cl)c(Cl)c2)cc1	.	15.5	14.8	39.4*	.	.
CCOC(=O)C1(c2ccccc2)CCN(CCC(=O)Nc2cccc(Br)c2)CC1	.	50.1*	17.2	.	.	.
CCN1C(=O)C(=Cc2ccc(N3CCOCC3)o2)C(=O)N(CC)C1=S	4.3	-2.0	40.0*	1.9	6.2	9.1
O=C(N/N=C\C1C(=O)NC(=S)N(c2ccccc2)C1=O)c1ccc(O)cc1 (configuration not stated)	-7.1	5.1	8.7	-3.7	7.6	46.2*
NC1CCc2cc(O)c(O)cc2C1 (configuration not stated)	0.0	-28.5	39.0*	.	2.6	22.6
CCOC(=O)c1ccccc1N	-6.8	1.2	0.5	.	-9.2	9.3
COC(=O)C1=C(c2ccc(OC(F)(F)F)cc2)C[C@@H]2CC[C@H]1N2C(=O)NCc1ccco1	.	-8.3	-1.9	.	.	.
O=C1c2cccc(N3CCNCC3)c2C2CCCCN12 (configuration not stated)	.	-20.1	-0.4	.	.	.
CC(C)=CCc1c(O)cc2c(c1O)C(=O)CC(c1ccc(O)cc1)O2 (configuration not stated)	23.2	19.2	41.9*	.	9.8	-2.7
CCOC(=O)c1cc2c(cn1)[nH]c1ccccc12	-3.6	-24.0	1.6	-6.2	8.3	64.2*
CCOC(=O)CSc1ccc(C(=O)N2CCC3(CC2)OCCO3)cc1[N+](=O)[O-]	-11.5	-9.5	5.3	-3.6	-6.7	18.1
Cc1ccc2c(C)cccc2c1	.	-17.0	4.5	.	.	.
c1cnc(N2CCNCC2)nc1	-6.3	-19.6	23.4	-10.4	-7.5	16.8
CCOC(=O)[C@]12Cc3cc(Cl)ccc3[C@H]1N(C1CCCCC1)C(=O)c1cc(OC)ccc12	.	63.4*	2.2	.	.	.
O=C(C1CCCN(S(=O)(=O)c2cccc3nsnc23)C1)N1CCC2(CC1)OCCO2 (configuration not stated)	-12.3	6.4	1.1	1.0	-13.7	41.0*
CNCC(O)c1cc(OCc2ccccc2)c(OCc2ccccc2)cc1F (configuration not stated)	7.4	15.1	45.3*	.	3.5	2.6
CC(=O)O/C(=C1\CC2C3CC=C4CC(OC(C)=O)CCC4(C)C3CCC2(C)C1=O)C(F)(F)F (configuration not stated)	.	1.0	2.1	.	.	.
COc1ccc(-n2nnnc2C(c2cc3ccccc3o2)N2CCC(n3c(=O)[nH]c4ccccc43)CC2)cc1 (configuration not stated)	.	50.6*	8.5	.	.	.
COC(=O)C1=C(c2cccc(C#N)c2)C[C@@H]2CC[C@H]1N2C(=O)NCCCOC(C)C	-14.5	-21.0	10.0	.	6.0	13.4

Source: PubChem (The Scripps Research Institute Molecular Screening Center)
